Results as given in ChEMBL document CHEMBL1275360, “1-Bromo-3-(1',1'-dimethylalkyl)-1-deoxy-Δ(8)-tetrahydrocannabinols: New selective ligands for the cannabinoid CB(2) receptor” (Bioorg Med Chem, 2010).

What was measured:
Cannabinoid receptor 2 [1] = target: T1, Cannabinoid receptor 2 (Homo sapiens, UniProt P34972); test: Binding affinity to CB2 receptor
Cannabinoid receptor 1 [2] = target: Cannabinoid receptor 1 (Homo sapiens, UniProt P21554); test: Binding affinity to CB1 receptor
Cannabinoid receptor 1 [3] = target: Cannabinoid receptor 1 (Rattus norvegicus, UniProt P20272); test: Displacement of [3H]CP-55940 from CB1 receptor in Sprague-Dawley rat brain membranes after 1 hr by liquid scintillation spectrophotometry; format: cell membranes, Membrane
Chain of Cannabinoid receptor 1 (Rattus norvegicus, UniProt P20272) (P20272 whole entry): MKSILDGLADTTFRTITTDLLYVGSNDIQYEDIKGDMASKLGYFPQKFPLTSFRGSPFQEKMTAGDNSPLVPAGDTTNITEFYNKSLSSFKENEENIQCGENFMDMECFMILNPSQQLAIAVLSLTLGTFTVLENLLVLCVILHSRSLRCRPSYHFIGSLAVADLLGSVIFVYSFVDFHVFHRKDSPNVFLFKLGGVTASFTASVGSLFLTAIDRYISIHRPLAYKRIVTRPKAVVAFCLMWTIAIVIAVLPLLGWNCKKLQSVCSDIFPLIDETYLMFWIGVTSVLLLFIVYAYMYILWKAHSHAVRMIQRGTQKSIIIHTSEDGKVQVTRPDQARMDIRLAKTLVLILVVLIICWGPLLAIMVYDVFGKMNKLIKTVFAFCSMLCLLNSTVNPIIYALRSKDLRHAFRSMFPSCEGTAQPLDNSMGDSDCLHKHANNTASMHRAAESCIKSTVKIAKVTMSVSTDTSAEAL
In short: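 Membranes from whole rat brain (CB1) or human CB2-expressing CHO cells (CB2) were incubated 1 hr at 30°C with 1 nM [3H]CP-55,940 and six competitor concentrations (0.1 nM–10 μM). Buffer contained 5 mg/ml BSA, ethanol ≤0.4%. Nonspecific binding was defined with 1 μM CP-55,940. Separation on polyethyleneimine-treated GF/B filters, then scintillation counting. IC50 from log-linear regression, Ki via Cheng-Prusoff; triplicate, 3–6 repeats.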

Cannabinoid receptor 2 [4] = target: T1, Cannabinoid receptor 2; test: Displacement of [3H]CP-55940 from human CB2 receptor expressed in CHO cells after 1 hr by liquid scintillation spectrophotometry; format: cell-based
[5] = Selectivity ratio of IC50 for CB1 receptor in Sprague-Dawley rat brain membranes to IC50 for human CB2 receptor; format: cell membranes; conditions: Membrane
Cannabinoid receptor 2 [6] = target: T1, Cannabinoid receptor 2; test: Agonist activity at human CB2 receptor expressed in CHO cells assessed as stimulation of [35S]GTPgammaS binding after 1.5 hrs by liquid scintillation spectrophotometry relative to CP-55940; format: functional, cell-based
In short: (§1)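 Membranes from CB2-CHO cells grown in DMEM/Ham F-12 with G418 and 5% fetal calf serum. Reactions used 10 μg membrane protein with 10 μM GDP, 0.1 nM radiolabelled GTPγS, 1 mg/mL BSA and varied drug concentrations in NaCl/EGTA Tris buffer pH 7.4, for 1.5 hr at 30°C. Nonspecific binding (unlabeled GTPγS) subtracted; filtration, scintillation counting. Nonlinear regression; Emax relative to 3 μM CP-55,940; mean ± SEM, ≥3 experiments in triplicate.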

Cannabinoid receptor 2 [7] = target: T1, Cannabinoid receptor 2; test: Agonist activity at human CB2 receptor expressed in CHO cells assessed as stimulation of [35S]GTPgammaS binding after 1.5 hrs by liquid scintillation spectrophotometry; format: functional, cell-based; in short: as §1

T1 sequence (P34972 whole entry): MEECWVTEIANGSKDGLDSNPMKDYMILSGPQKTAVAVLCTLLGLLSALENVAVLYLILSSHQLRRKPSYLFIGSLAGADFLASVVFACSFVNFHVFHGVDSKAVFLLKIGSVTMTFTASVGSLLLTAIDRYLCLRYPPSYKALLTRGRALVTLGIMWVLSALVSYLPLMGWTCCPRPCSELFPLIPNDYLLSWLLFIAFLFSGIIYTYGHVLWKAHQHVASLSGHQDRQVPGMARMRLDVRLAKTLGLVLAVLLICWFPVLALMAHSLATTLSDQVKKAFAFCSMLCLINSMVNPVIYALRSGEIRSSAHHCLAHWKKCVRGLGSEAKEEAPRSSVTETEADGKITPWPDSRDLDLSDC
Chain of Cannabinoid receptor 1 (Homo sapiens, UniProt P21554) (P21554 whole entry): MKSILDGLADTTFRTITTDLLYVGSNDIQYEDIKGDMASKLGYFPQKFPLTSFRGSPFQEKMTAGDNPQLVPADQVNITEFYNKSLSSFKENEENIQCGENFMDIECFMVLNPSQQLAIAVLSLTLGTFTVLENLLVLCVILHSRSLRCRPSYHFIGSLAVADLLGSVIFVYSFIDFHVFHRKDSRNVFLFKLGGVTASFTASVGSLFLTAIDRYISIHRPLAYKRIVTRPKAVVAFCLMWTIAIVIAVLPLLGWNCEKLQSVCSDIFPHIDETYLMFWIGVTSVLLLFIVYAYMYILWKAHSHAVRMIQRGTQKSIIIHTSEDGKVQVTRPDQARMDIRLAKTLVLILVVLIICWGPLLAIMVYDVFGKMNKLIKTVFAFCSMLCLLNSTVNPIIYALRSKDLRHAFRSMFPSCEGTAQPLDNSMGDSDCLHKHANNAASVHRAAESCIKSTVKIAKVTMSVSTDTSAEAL

SMILES: CCCCCCC(C)(C)c1ccc2c(c1)OC(C)(C)[C@@H]1CC=C(CO)C[C@@H]21
- Ki (Cannabinoid receptor 2 [1]): 0.032 nM
- Ki (Cannabinoid receptor 1 [2]): 1.2 nM

SMILES: CCCCCCC(C)(C)c1ccc2c(c1)OC(C)(C)[C@@H]1CC=C(C)C[C@@H]21
- Ki (Cannabinoid receptor 2 [1]): 2.9 nM
- Ki (Cannabinoid receptor 1 [2]): 23 nM

SMILES: CCCC(C)(C)c1cc(Br)c2c(c1)OC(C)(C)[C@@H]1CC=C(C)C[C@@H]21
- Ki (Cannabinoid receptor 1 [3]): > 10000 nM
- Ki (Cannabinoid receptor 2 [4]): 265 nM
- Ratio Ki [5]: 38

SMILES: CCCCCCC(C)(C)c1cc(Br)c2c(c1)OC(C)(C)[C@@H]1CC=C(C)C[C@@H]21
- Ki (Cannabinoid receptor 1 [3]): 562 nM
- Ki (Cannabinoid receptor 2 [4]): 34 nM
- Ratio Ki [5]: 27
- Emax (Cannabinoid receptor 2 [6]): 91%
- EC50 (Cannabinoid receptor 2 [7]): 15 nM

SMILES: CCCC(C)(C)c1ccc2c(c1)OC(C)(C)[C@@H]1CC=C(C)C[C@@H]21
- Ki (Cannabinoid receptor 1 [3]): 677 nM
- Ratio Ki [5]: 294
- Emax (Cannabinoid receptor 2 [6]): 112%
- EC50 (Cannabinoid receptor 2 [7]): 4 nM

SMILES: CCCCCC(C)(C)c1cc(Br)c2c(c1)OC(C)(C)[C@@H]1CC=C(C)C[C@@H]21
- Ki (Cannabinoid receptor 1 [3]): 1440 nM
- Ki (Cannabinoid receptor 2 [4]): 28 nM
- Ratio Ki [5]: 52
- Emax (Cannabinoid receptor 2 [6]): 92.3%
- EC50 (Cannabinoid receptor 2 [7]): 28.6 nM

SMILES: CCCCC(C)(C)c1cc(Br)c2c(c1)OC(C)(C)[C@@H]1CC=C(C)C[C@@H]21
- Ki (Cannabinoid receptor 1 [3]): 1140 nM
- Ki (Cannabinoid receptor 2 [4]): 71 nM
- Ratio Ki [5]: 16

SMILES: CCCCCc1cc(Br)c2c(c1)OC(C)(C)[C@@H]1CC=C(C)C[C@@H]21
- Ki (Cannabinoid receptor 1 [3]): > 10000 nM
- Ki (Cannabinoid receptor 2 [4]): 555 nM
- Ratio Ki [5]: 18
